Results of several laboratories.
Each line is one published result; the experiments were not run side by side.
Target: STE20-like serine/threonine-protein kinase (SLK, Homo sapiens, UniProt Q9H2G2)

The remaining binding of CCCCC(=O)Nc1ccc(-c2ccc3ncn(CCC)c(=O)c3c2)cn1 is reported as 100% (binding; competition with immobilised ligand; 0.5 µM).
For CNS(=O)(=O)c1ccc(Nc2ncc(C(F)(F)F)c(N3CCC[C@](C)(O)C3)n2)c(C)c1, the remaining binding was 96% (binding; competition with immobilised ligand; 1 µM).
The remaining binding of CN1CCN(C(=O)c2ccc(NC(=O)Nc3ccc(N(C)c4ccnc(Nc5ccc(CS(C)(=O)=O)cc5)n4)cc3)cc2)CC1 is reported as 8.9% (binding; competition with immobilised ligand; 1 µM).
CC#CC(=O)N1CCC[C@H]1c1nc(-c2ccc(C(=O)Nc3ccccn3)cc2)c2c(N)nccn12 has an inhibition of 0% (enzyme activity; inhibitor; 1 µM).
For C[C@H]1CC[C@H](n2c3cnccc3c3cnc(Nc4ccc5c(n4)CCN(C(=O)CO)C5)nc32)CC1, the remaining binding was 78% (binding; competition with immobilised ligand; 1 µM).
For C[C@]1(O)CCCN(c2nc(Nc3ccc(S(=O)(=O)N[C@H]4CC[C@H](CN5CCN(c6ccc(C7CCC(=O)NC7=O)cc6F)CC5)CC4)cc3Cl)ncc2C(F)(F)F)C1 (some centres unmarked), the remaining binding was 100% (binding; competition with immobilised ligand; 1 µM).
The inhibition of C#Cc1cc(-c2cc(Nc3nc(N[C@@H](C)c4ccc(F)cn4)ncc3Cl)n[nH]2)ccc1C=O is reported as 54.5% (enzyme activity; inhibitor; 0.2 µM).
C=CC(=O)N1CCC([C@@H]2CCNc3c(C(N)=O)c(-c4ccc(Oc5ccccc5)cc4)nn32)CC1 gave an inhibition of 0% (enzyme activity; inhibitor; 1 µM).
